These results are taken from ChEMBL document CHEMBL1147632, “2-(N-acyl) and 2-N-acyl-N(6)-substituted analogues of adenosine and their affinity at the human adenosine receptors” (Bioorg Med Chem Lett, 2004).

In one experiment the target is Adenosine receptor A2a (Homo sapiens, UniProt P29274). As to the kind of experiment: Displacement of [3H]NECA from human adenosine A2A receptor in stably transfected CHO cells. The format is cell-based. The procedure, abridged:
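Radioligand displacement of specific [³H]NECA binding to human recombinant A2A receptor stably expressed in CHO cells; affinity given as Ki (nM).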

The next experiment has as its target T1, Adenosine receptor A3 (Homo sapiens, UniProt P0DMS8).
T1 sequence (P0DMS8 whole entry): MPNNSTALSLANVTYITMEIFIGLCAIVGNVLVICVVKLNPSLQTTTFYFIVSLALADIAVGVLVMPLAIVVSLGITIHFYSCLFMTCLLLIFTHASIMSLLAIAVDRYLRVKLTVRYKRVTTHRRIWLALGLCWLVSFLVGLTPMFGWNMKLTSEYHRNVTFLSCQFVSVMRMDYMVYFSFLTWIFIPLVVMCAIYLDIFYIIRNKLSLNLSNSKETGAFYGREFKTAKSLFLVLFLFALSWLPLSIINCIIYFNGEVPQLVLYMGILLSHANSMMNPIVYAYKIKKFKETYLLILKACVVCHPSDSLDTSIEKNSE
Put plainly: Displacement of [3H]NECA from human adenosine A3 receptor in stably transfected HEK cells. The format is cell-based, HEK293. The procedure, abridged:
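Competition for specific [³H]NECA binding at human recombinant A3 receptor stably transfected into HEK cells; Ki reported in nM.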

Another experiment has as its target T2, Adenosine receptor A1 (Homo sapiens, UniProt P30542).
T2 sequence (P30542 whole entry): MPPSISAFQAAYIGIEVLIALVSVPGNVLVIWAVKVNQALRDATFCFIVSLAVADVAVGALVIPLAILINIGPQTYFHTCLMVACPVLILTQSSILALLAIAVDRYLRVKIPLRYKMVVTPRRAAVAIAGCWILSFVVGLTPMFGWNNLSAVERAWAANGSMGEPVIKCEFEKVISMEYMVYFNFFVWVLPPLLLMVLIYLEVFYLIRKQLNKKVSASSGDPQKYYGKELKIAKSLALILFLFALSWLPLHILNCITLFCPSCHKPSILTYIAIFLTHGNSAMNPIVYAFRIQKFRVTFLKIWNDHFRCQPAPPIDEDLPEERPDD
Put plainly: Displacement of [3H]CCPA from human adenosine A1 receptor expressed in CHO cells. The format is cell-based.

Experiment [1] has as its target Adenosine receptors; A1 & A2a (Homo sapiens) (UniProt P30542+P29274). Put plainly: Ratio of binding affinity for adenosine A2A receptor to adenosine A1 receptor. The format is protein assay.
Experiment [2] has as its target T3, Adenosine receptor A2b (Homo sapiens) (UniProt P29275).
T3 sequence (whole entry): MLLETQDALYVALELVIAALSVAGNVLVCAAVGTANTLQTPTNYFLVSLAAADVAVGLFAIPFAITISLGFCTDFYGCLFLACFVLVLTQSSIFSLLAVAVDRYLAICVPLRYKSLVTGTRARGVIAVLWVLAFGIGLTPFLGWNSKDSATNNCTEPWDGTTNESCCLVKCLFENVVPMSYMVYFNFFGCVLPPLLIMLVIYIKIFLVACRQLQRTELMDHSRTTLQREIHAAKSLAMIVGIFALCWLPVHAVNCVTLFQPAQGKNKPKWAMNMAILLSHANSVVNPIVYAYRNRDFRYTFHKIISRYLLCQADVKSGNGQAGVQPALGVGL
Put plainly: Potency NECA-induced signal mediated by human A2B receptor in CHO cells at 100 uM. The format is cell-based. In a few lines:
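Adenylyl cyclase activation measured in membranes from CHO cells stably transfected with human A2B receptor; test compounds at […], response expressed as percent of maximal NECA signal.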

Experiment [3] deals with Adenosine receptors; A1 & A3 (Homo sapiens) (UniProt P30542+P0DMS8). As to the kind of experiment: Ratio of binding affinity for adenosine A3 receptor to adenosine A1 receptor. The format is protein assay.

Adenosine receptors; A1 & A2a (Homo sapiens), sequence (P29274 whole entry, looked up, one chain of several): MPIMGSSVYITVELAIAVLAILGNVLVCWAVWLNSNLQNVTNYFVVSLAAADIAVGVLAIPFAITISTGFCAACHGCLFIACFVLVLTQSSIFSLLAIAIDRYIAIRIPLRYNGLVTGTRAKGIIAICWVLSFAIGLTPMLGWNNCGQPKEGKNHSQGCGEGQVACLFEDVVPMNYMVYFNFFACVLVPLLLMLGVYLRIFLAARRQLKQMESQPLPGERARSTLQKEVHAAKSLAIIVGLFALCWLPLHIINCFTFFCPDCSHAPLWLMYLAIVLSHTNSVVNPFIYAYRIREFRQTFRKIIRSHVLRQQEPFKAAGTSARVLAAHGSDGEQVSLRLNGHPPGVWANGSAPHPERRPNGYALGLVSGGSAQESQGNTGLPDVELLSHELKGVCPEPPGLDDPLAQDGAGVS
Adenosine receptor A2a, sequence (P29274 whole entry): as the sequence (P29274 whole entry, looked up, one chain of several) above

For `Nc1nc(NC(=O)CCCC2CCCCC2)nc2c1ncn2[C@@H]1O[C@H](CO)[C@@H](O)[C@H]1O`, the figures for the Ki at Adenosine receptor A2a, on Adenosine receptor A3 and on Adenosine receptor A1 were 1940 nM, 1060 nM and 733 nM, respectively. Further, the values for the Ratio in experiment [1] and in experiment [3] were 3 and 1.4, respectively. In experiment [2], the Potency was < 20%.

Regarding `O=C(CCC1CCCC1)Nc1nc(NC2CCCC2)c2ncn([C@@H]3O[C@H](CO)[C@@H](O)[C@H]3O)c2n1`, the inhibition constant (Ki) was determined as 2180 nM on Adenosine receptor A2a, 1410 nM at Adenosine receptor A3 and 31.8 nM at Adenosine receptor A1. The Ratio in experiment [1] amounted to 69; in experiment [3], 44. For the same compound, the Potency in experiment [2] is < 20%.

Consider `O=C(CCc1ccccc1)Nc1nc(NC2CCCC2)c2ncn([C@@H]3O[C@H](CO)[C@@H](O)[C@H]3O)c2n1`, for which the Ki was 5660 nM at Adenosine receptor A2a, 1250 nM on Adenosine receptor A3 and 20.7 nM on Adenosine receptor A1. For the same compound, the values for the Ratio in experiment [1] and in experiment [3] were 273 and 60, respectively. For the same compound, the Potency in experiment [2] was < 20%.

In the case of `CCNC(=O)[C@H]1O[C@@H](n2cnc3c(N)nc(NC(=O)CCC4CCCC4)nc32)[C@H](O)[C@@H]1O`, the Ki on Adenosine receptor A2a stood at 10800 nM; at Adenosine receptor A3, 1010 nM; on Adenosine receptor A1 it was 5450 nM. The Ratio in experiment [1] is 2; in experiment [3], 0.2. In addition, in experiment [2], the Potency was < 20%.

On to `OC[C@H]1O[C@@H](n2cnc3c(NC4CCCC4)nc(Cl)nc32)[C@H](O)[C@@H]1O`, for which, in experiment [2], the Potency is < 20%.

As to `Nc1nc(NC(=O)/C=C/c2ccccc2)nc2c1ncn2[C@@H]1O[C@H](CO)[C@@H](O)[C@H]1O`, the inhibition constant Ki on Adenosine receptor A2a worked out at 4100 nM; at Adenosine receptor A3 it was 900 nM; on Adenosine receptor A1, 70.7 nM. The Ratio came to 58 in experiment [1] and 13 in experiment [3]. In addition, the Potency in experiment [2] was < 20%.

For the compound `Nc1nc(NC(=O)CCC2CCCC2)nc2c1ncn2[C@@H]1O[C@H](CO)[C@@H](O)[C@H]1O`, the Ki at Adenosine receptor A2a turned out to be 2000 nM; on Adenosine receptor A3, 1040 nM; at Adenosine receptor A1, 252 nM. Besides, the Ratio was found to be 8 in experiment [1] and 4 in experiment [3]. In addition, in experiment [2], the Potency was < 20%.

Take `Nc1nc(NC(=O)C2CCCCC2)nc2c1ncn2[C@@H]1O[C@H](CO)[C@@H](O)[C@H]1O`: the inhibitory constant (Ki) amounted to 1780 nM on Adenosine receptor A2a, 2760 nM on Adenosine receptor A3 and 1620 nM on Adenosine receptor A1. Moreover, the Ratio in experiment [1] worked out at 1.1; in experiment [3], 1.7. The Potency in experiment [2] was < 20%.

Take `Nc1nc(NC(=O)CC2CCCCC2)nc2c1ncn2[C@@H]1O[C@H](CO)[C@@H](O)[C@H]1O`: the Ki at Adenosine receptor A2a stood at 2410 nM; at Adenosine receptor A3, 1230 nM; on Adenosine receptor A1, 342 nM. Also, the Ratio in experiment [1] is 7; in experiment [3] it was 4. The Potency in experiment [2] was < 20%.

Turning to `CCNc1nc(NC(=O)CC2CCCCC2)nc2c1ncn2[C@@H]1O[C@H](CO)[C@@H](O)[C@H]1O`, the Ki on Adenosine receptor A2a amounted to 7750 nM; at Adenosine receptor A3, 181 nM; on Adenosine receptor A1 it was 207 nM. Moreover, the Ratio was 37 in experiment [1] and 0.9 in experiment [3]. Further, the Potency in experiment [2] is < 20%.

Consider `Nc1nc(NC(=O)CCc2ccccc2)nc2c1ncn2[C@@H]1O[C@H](CO)[C@@H](O)[C@H]1O`, for which the inhibition constant Ki at Adenosine receptor A2a was 4570 nM; on Adenosine receptor A3, 2710 nM; at Adenosine receptor A1, 432 nM. The values for the Ratio in experiment [1] and in experiment [3] were 11 and 6, respectively. Besides, in experiment [2], the Potency was < 20%.
